Reference: publication PMC6127844 (Journal of Enzyme Inhibition and Medicinal Chemistry, 2018)
Read-outs that look alike come from different tables or passages of the source.

How the values were obtained:
[1] = read-out: DPPH radical scavenging EC50, cited from earlier work
SH-SY5Y cells = experiment: Concentration screening for nontoxic concentration; assay type: cell-based, human; conditions: 24 h, MTT
Method in brief: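 SH-SY5Y human neuroblastoma cells grown in DMEM with 10% heat-inactivated FCS, penicillin and streptomycin at 37 °C in 5% CO2. Plated at 0.12 × 10^6 cells/ml. Test compound from 25 mM DMSO stock, screened at 5 to 30 μM. MTT (0.5 mg/ml) for 3 h at 37 °C; formazan dissolved in 0.04 M HCl/isopropanol and read at 570 nm. Expressed as % of untreated cells.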

Aβ1–42 [2] = biological target: T1, Aβ1–42 (Homo sapiens, UniProt P05067); experiment: TEM imaging of Aβ1–42 aggregation
Method in brief: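 Aβ1–42 film dissolved by sonication in CH3CN/NaCl/NH4OH and diluted in 50 mM HEPES, pH 6.6. Mixed with test compound, with or without CuCl2, and incubated 24 h at 37 °C with gentle shaking. Sample applied to formvar/carbon Cu grids for 2 min at RT, washed with water and stained with 1% uranyl acetate for 1 min. Imaged at 200 kV, 10000–20000×.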

Aβ1–42 [3] = biological target: T1, Aβ1–42; experiment: Inhibition of Cu; assay type: biochemical; conditions: read-out: Inhibition of Aβ aggregation in the presence of copper(II)
Method in brief: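 Aβ1–42 pretreated with HFIP, held as stock in CH3CN/Na2CO3/NaOH, then diluted to 40 μM in 0.215 M phosphate, pH 8.0. Incubated 24 h at 37 °C with or without test compound (80 μM), with CuCl2 (40 μM) for the Cu(II) condition. ThT (5 μM, glycine–NaOH pH 8.5) fluorescence read at 446/485 nm, corrected for peptide-free blanks. % inhibition taken versus no compound; mean ± SEM of duplicates from two experiments.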

[4] = Antioxidant activity, DPPH radical scavenging; conditions: read-out: DPPH radical scavenging EC50
Method in brief: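 DPPH at 0.002% in methanol mixed with the test compound in methanol at five concentrations. Incubated 30 min at RT, protected from light. Absorbance read at 517 nm against a methanol blank. %AA = 100×(A_DPPH − A_sol)/A_DPPH. Run in duplicate. EC50 taken from a plot of antioxidant activity against compound concentration.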

[5] = physiological pH, CL/CM=10, CM=1 μM; cited from earlier work
Aβ1–42 [6] = biological target: T1, Aβ1–42; conditions: cited from earlier work

T1 sequence (P05067 672-713): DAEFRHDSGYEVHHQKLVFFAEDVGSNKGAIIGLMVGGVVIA

Nc1c2c(nc3ccccc13)CCCC2 [Tacrine, tacrine]
EC50 [1]: > 1000 µM

O=C(NCC1CCN(Cc2ccccc2)CC1)c1ccc2[nH]c(-c3ccccc3O)nc2c1 [Compound 1, N-((1-benzylpiperidin-4-yl)methyl)-2-(2-hydroxyphenyl)-1H-benzo[d]imidazole-5-carboxamide]
Highest nontoxic concentration (SH-SY5Y cells): 2.5 µM | Aβ aggregates seen by TEM (Aβ1–42 [2]; absence of copper): quite sparse | Aβ aggregates seen by TEM (Aβ1–42 [2]; presence of copper): reduction of Aβ aggregates

Cc1c(C)c2c(c(C)c1O)CCC(C)(C(=O)O)O2 (stereo not drawn) [Trolox]
EC50 ([1]; same experimental method): 15 µM

O=C(NCC1CCN(Cc2ccccc2)CC1)c1cc2ccccc2o1 [Compound 4, N-((1-benzylpiperidin-4-yl)methyl)benzofuran-2-carboxamide]
Highest nontoxic concentration (SH-SY5Y cells): 30 µM

O=C(NCCN1CCN(Cc2ccccc2)CC1)c1cc2ccccc2o1 [Compound 5, N-(2-(4-benzylpiperazin-1-yl)ethyl)benzofuran-2-carboxamide]
Highest nontoxic concentration (SH-SY5Y cells): 30 µM

COc1cccc2cc(C(=O)NCC3CCN(Cc4ccccc4)CC3)oc12 [Compound 6, N-((1-benzylpiperidin-4-yl)methyl)-7-methoxy-benzofuran-2-carboxamide]
Highest nontoxic concentration (SH-SY5Y cells): 20 µM

O=C(NCCN1CCN(Cc2ccccc2)CC1)c1cc2cccc(O)c2o1 [Compound 3, N-(2-(4-benzylpiperazin-1-yl)ethyl)-7-hydroxybenzofuran-2-carboxamide]
inhibition (Aβ1–42 [3]): 35.5%

O=C(NCCN1CCN(Cc2ccccc2)CC1)c1ccc2[nH]c(-c3ccccc3O)nc2c1 [Compound 2, N-(2-(4-benzylpiperazin-1-yl)ethyl)-2-(2-hydroxyphenyl)-1H-benzo[d]imidazole-5-carboxamide]
EC50 [4]: 594 ± 4 µM | Highest nontoxic concentration (SH-SY5Y cells): 5 µM | pCu [5]: 11.4 | Aβ aggregates seen by TEM (Aβ1–42 [6]; absence of copper): a reduction of Aβ aggregates was also observed | Aβ aggregates seen by TEM (Aβ1–42 [6]; presence of copper): reduction of Aβ aggregates

COc1cccc2cc(C(=O)NCCN3CCN(Cc4ccccc4)CC3)oc12 [Compound 7, N-(2-(4-benzylpiperazin-1-yl)ethyl)-7-methoxybenzofuran-2-carboxamide]
Highest nontoxic concentration (SH-SY5Y cells): 30 µM
